Assay results as given in ChEMBL document CHEMBL3813640, “Design and synthesis of potent and selective pyridazin-4(1H)-one-based PDE10A inhibitors interacting with Tyr683 in the PDE10A selectivity pocket” (Bioorg Med Chem, 2016).

Each molecule was assayed against cAMP and cAMP-inhibited cGMP 3',5'-cyclic phosphodiesterase 10A (Homo sapiens, UniProt Q9Y233) (assay: Inhibition of human full length PDE10A2 expressed in African green monkey COS7 cells using [3H]cGMP as substrate preincubated for 30 mins followed by substrate addition measured after 60 mins by scintillation proximity assay).
Chain of cAMP and cAMP-inhibited cGMP 3',5'-cyclic phosphodiesterase 10A (Q9Y233 whole entry): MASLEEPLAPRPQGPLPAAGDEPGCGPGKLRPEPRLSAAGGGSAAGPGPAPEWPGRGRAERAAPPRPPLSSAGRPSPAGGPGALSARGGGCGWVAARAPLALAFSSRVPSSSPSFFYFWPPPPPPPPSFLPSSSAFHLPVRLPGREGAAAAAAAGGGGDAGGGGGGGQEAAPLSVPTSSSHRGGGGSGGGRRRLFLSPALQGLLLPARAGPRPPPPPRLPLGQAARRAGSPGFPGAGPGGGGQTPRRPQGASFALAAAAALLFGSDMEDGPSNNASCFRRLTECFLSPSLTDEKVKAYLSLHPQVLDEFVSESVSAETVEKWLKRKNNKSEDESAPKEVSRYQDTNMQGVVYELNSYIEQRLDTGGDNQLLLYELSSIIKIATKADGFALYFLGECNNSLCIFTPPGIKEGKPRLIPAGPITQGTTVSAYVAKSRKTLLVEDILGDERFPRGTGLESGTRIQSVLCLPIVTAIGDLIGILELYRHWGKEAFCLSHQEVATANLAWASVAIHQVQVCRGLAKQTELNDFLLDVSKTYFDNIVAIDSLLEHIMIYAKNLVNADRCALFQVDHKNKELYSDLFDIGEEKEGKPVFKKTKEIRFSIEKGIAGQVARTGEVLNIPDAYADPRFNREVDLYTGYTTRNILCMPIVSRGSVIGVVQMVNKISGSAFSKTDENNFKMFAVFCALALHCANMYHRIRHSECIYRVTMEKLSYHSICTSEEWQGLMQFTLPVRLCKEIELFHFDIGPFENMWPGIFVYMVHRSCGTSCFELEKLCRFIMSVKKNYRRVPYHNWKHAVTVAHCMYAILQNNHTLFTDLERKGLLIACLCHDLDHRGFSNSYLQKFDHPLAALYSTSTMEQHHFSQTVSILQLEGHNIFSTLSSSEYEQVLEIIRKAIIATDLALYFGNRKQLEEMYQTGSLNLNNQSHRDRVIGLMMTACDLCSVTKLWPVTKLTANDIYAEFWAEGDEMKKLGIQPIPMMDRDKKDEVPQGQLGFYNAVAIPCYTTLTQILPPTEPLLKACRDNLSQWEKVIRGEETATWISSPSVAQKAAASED
Assay type: cell-based, COS-7
Summary of the method: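 Full-length human PDE10A2 from transfected COS-7 cells, held at -70 °C. [³H]cGMP added, 60 min at rt, stopped with yttrium SPA beads containing ZnSO₄. Counted after ≥120 min settling. Inhibition set against DMSO (0%) and 10 µM papaverine (100%) wells. Duplicate or triplicate.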
In the case of `Cn1c(CCOc2cn(CC3CC3)nc(-c3ccnn3-c3ccccc3)c2=O)nc2ccccc21`, the IC50 is reported as 25 nM. For `COc1cn(-c2ccccc2)nc(-c2ccnn2C)c1=O`, the IC50 was 2400 nM. Molecule `COc1cn(C)nc(-c2ccnn2-c2ccccc2)c1=O` has an IC50 of 1000 nM. In the case of `O=c1c(OCCN2CCn3c2nc2ccccc23)cn(CC2CC2)nc1-c1ccnn1-c1ccccc1`, the IC50 is reported as 0.76 nM. Molecule `Cn1c(CCCOc2cn(CC3CC3)nc(-c3ccnn3-c3ccccc3)c2=O)nc2ccccc21` has an IC50 of 0.81 nM. Molecule `COc1cn(C2CC2)nc(-c2ccnn2-c2ccccc2)c1=O` has an IC50 of 130 nM. With `Cn1c(COc2cn(CC3CC3)nc(-c3ccnn3-c3ccccc3)c2=O)nc2ccccc21` the IC50 was 2800 nM. Work on `Cn1c(CCCCOc2cn(CC3CC3)nc(-c3ccnn3-c3ccccc3)c2=O)nc2ccccc21` yielded an IC50 of 760 nM. With `Cn1c(OCCOc2cn(CC3CC3)nc(-c3ccnn3-c3ccccc3)c2=O)nc2ccccc21` the IC50 was 4.1 nM. `COc1cn(CC(F)(F)F)nc(-c2ccnn2-c2ccccc2)c1=O` showed an IC50 of 550 nM. Molecule `COc1cn(CC2CC2)nc(-c2ccnn2-c2ccccc2)c1=O` has an IC50 of 170 nM.
